In ChEMBL document CHEMBL4431315, “Jatrophane Diterpenoids as Modulators of P-Glycoprotein-Dependent Multidrug Resistance (MDR): Advances of Structure-Activity Relationships and Discovery of Promising MDR Reversal Agents” (J Med Chem, 2016):
The source made the active and inactive calls. The calls are words filed in the database; no cut-off is given here.

Assays:
[1] = molecular target: T1, ATP-dependent translocase ABCB1 (Homo sapiens, UniProt P08183); assay: Inhibition of P-gp mediated efflux in adriamycin-resistant human HepG2 cells assessed as intracellular rhodamine-123 accumulation at 0.125 uM incubated in dark condition for 90 mins by flow cytometry relative to control; assay type: cell-based
Summary of the method: (§1)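 HepG2/ADR cells seeded at 5 × 10^5/well and given compound plus 10 μM Rho123 in the dark at 37 °C for 90 min. Cells washed twice in ice-cold PBS, resuspended in PBS, read by flow cytometry in FL1 (Em 525 nm). Fold of control = (treated fluorescence − background)/(Rho123-only fluorescence − background).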

[2] = molecular target: T1, ATP-dependent translocase ABCB1; assay: Inhibition of P-gp mediated efflux in adriamycin-resistant human HepG2 cells assessed as intracellular rhodamine-123 accumulation at 10 uM incubated in dark condition for 90 mins by flow cytometry relative to control; assay type: cell-based; summary of the method: as §1
[3] = Cytotoxicity against HLF cells assessed as inhibition of cell proliferation after 48 hrs by MTT assay; assay type: cell-based; details: Homo sapiens
Summary of the method: (§2)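 Seeded at 5 × 10^3 cells/well with graded compound levels, DMSO as negative control, 48 h. MTT added for 4 h, formazan dissolved in DMSO, OD read at 570 nm (reference 630 nm). IC50 by nonlinear regression; triplicate samples.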

[4] = Metabolic stability in Sprague-Dawley rat liver microsomes assessed as rate constant at 100 uM by HPLC-UV analysis; assay type: ADME, Microsome
Summary of the method: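 Rat liver microsomes at 1 mg protein/mL final, compound at 100 μM final (from a 10 mM CH3CN stock), in 100 mM PBS with 3.0 mM MgCl2 and 1.0 mM NADPH, pH 7.4, 37 °C. Sampled at 0 to 180 min and stopped with ice-cold CH3CN. Control run without NADPH. Centrifuged supernatants analysed by HPLC-UV; three independent experiments in triplicate.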

[5] = Half life in Sprague-Dawley rat liver microsomes at 100 uM by HPLC-UV analysis; assay type: ADME, Microsome
HepG2 [6] = assay: Multidrug resistance reversal activity in adriamycin-resistant human HepG2 cells xenografted in nude BALB/c mouse assessed as increase in mouse survival at 10 mg/kg, ip administered 2 hrs prior to ADR dosing at 5 mg/kg, ip on day 0/3/6 measured every day during compound dosing; assay type: functional, organism-based
Summary of the method: (§3)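 Female BALB/c nude mice, 5 weeks old, implanted s.c. in the right flank with 1 × 10^7 HepG2/ADR cells. At about 60 mm3, randomized into groups of seven and dosed ip on days 0, 3, 6: compound 10 mg/kg given 2 h before ADR 5 mg/kg. Controls got saline with 0.5% DMSO and 5% Kolliphor HS 15. Tumor size and body weight measured daily; survival tracked. IR from mean tumor weights; Student's t test, P < 0.05.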

HepG2 [7] = assay: Cytotoxicity against adriamycin-resistant human HepG2 cells assessed as inhibition of cell proliferation after 48 hrs by MTT assay; assay type: functional, cell-based; details: HepG2, 48 h; summary of the method: as §2
NCI/ADR-RES = assay: Intrinsic cytotoxicity against human MCF7/ADR cells assessed as inhibition of cell proliferation after 48 hrs by MTT assay; assay type: cell-based; summary of the method: as §2
HepG2 [8] = assay: Multidrug resistance reversal activity in adriamycin-resistant human HepG2 cells xenografted in nude BALB/c mouse assessed as tumor growth inhibition at 10 mg/kg, ip administered 2 hrs prior to ADR dosing at 5 mg/kg, ip on day 0/3/6 measured every day during compound dosing; assay type: functional; summary of the method: as §3
[9] = molecular target: T1, ATP-dependent translocase ABCB1; assay: Inhibition of P-gp mediated efflux in adriamycin-resistant human HepG2 cells assessed as intracellular rhodamine-123 accumulation at 2 uM incubated in dark condition for 90 mins by flow cytometry relative to control; assay type: cell-based; summary of the method: as §1
[10] = molecular target: T1, ATP-dependent translocase ABCB1; assay: Inhibition of P-gp mediated efflux in adriamycin-resistant human HepG2 cells assessed as intracellular rhodamine-123 accumulation at 1 uM incubated in dark condition for 90 mins by flow cytometry; assay type: cell-based; summary of the method: as §1

T1 sequence (P08183 whole entry): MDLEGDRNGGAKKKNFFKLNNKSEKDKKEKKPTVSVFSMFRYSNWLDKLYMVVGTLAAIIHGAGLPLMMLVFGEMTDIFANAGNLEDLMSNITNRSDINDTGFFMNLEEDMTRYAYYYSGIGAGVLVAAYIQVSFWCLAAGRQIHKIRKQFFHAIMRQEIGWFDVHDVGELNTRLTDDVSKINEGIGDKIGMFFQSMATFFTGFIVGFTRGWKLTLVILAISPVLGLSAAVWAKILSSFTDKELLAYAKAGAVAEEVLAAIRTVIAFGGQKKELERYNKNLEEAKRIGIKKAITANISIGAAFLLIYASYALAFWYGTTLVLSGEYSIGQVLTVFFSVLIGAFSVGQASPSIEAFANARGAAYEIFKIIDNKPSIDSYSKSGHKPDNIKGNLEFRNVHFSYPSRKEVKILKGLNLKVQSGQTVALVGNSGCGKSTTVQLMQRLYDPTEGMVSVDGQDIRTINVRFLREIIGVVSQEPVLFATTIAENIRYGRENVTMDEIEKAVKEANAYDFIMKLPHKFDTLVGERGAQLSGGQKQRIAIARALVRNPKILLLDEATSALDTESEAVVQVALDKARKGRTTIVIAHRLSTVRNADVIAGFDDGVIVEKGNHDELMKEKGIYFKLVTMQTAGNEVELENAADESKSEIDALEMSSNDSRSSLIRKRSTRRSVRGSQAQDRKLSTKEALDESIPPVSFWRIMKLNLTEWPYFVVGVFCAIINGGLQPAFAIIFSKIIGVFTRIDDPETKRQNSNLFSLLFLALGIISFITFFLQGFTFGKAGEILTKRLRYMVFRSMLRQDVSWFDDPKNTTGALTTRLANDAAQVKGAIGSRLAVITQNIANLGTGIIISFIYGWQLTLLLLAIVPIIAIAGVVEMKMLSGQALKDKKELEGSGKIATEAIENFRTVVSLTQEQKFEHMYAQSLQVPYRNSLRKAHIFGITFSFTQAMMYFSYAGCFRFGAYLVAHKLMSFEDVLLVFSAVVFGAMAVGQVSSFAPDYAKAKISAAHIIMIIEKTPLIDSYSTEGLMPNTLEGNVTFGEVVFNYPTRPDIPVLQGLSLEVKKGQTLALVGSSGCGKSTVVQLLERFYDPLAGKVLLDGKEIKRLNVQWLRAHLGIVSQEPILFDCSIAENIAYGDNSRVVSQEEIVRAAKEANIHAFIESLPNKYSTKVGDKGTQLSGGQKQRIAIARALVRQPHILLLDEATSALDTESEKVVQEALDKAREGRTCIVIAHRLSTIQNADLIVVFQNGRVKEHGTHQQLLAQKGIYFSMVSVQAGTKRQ

FC [1]: 1.34
INH [2]: Active
k el at 100 µM [4]: 1.33e-05 s⁻¹
half-life at 100 µM [5]: 14.4 h
FC [9]: 2.74
INH [10]: Active
Structure (SMILES): CC(=O)O[C@@H]1C[C@@H](OC(=O)c2ccccc2)/C(C)=C/[C@H]2[C@@H](OC(=O)c3ccccc3)[C@@H](C)[C@H](O)[C@]2(OC(C)=O)[C@H](O)[C@](C)(O)CCC1(C)C
IC50 [3]: > 100 µM
Activity (HepG2 [6]): Active
IC50 (HepG2 [7]): > 150 µM
IC50 (NCI/ADR-RES): > 150 µM
TGI (HepG2 [8]): 62.89%
